According to PMC2532710 (Nucleic Acids Research, 2008):
Values joined by “and” are separate entries in the source; they are usually repeats but may differ in a detail not shown here. Equal entries are not always repeated.

Tests used:
Holliday junction = test: 2-AP titration Kd, Holliday junction; format: binding; details: Kd ratio, n = 1
How it was run: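 Each substrate carried 2-AP at strand 4, position 2 and was used at 0.1 μM in 20 mM Tris-HCl pH 7.8, 25 mM NaCl, 1 mM EDTA, 1.6% DMSO at 24°C. Peptide dimer added in 2-fold steps from 0.003125 μM, 3 min each. Excitation 315 nm, emission 330–430 nm. Adenine background subtracted, 365–375 nm averaged. Fc fitted by least squares to pooled 2–3 dilution series. Value given as Kd relative to HJ Kd.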

[1] = system: replication fork substrate; test: 2-AP fluorescence quenching, replication fork; format: binding
How it was run: (§1)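 Substrates were annealed from oligos (boiled 5 min, slow-cooled), gel-purified on native 12% PAGE and quantified spectrophotometrically. After ≥10 min equilibration, emission was read at 330–430 nm (excitation 315 nm). Adenine-substituted spectra were subtracted, and fold decrease at 370 nm was taken versus no peptide.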

protein-free HJ DNA = details: cited from earlier work
flayed duplex molecule = test: 2-AP fluorescence quenching, flayed duplex; format: binding
How it was run: as §1

HJ substrate = test: 2-AP fluorescence quenching, HJ substrate; format: binding
How it was run: as §1

[2] = system: fork substrate with only the leading strand; test: 2-AP fluorescence quenching, leading strand fork; format: binding; details: Lead-1AP1 (central base); 0.05 μM dimer, 0.25:1
How it was run: as §1

(WRWYCR)2 (disulfide)
at least 1.6 fold: quenching of four central 2-AP bases (HJ substrate; 4-fold excess of peptide dimer over substrate)
bind specifically to free HJ DNA: binding to free HJ DNA (protein-free HJ DNA)
strongly inhibited: effect of Mg^2+ or spermidine on HJ binding (protein-free HJ DNA)
quench the fluorescence of 2-AP bases: quenching of 2-AP in the center of HJ and replication forks (HJ substrate; center of both HJ and replication forks)
1.7 fold: fold decrease in 2-AP fluorescence at 370 nm ([1]; Fork-4AP1 (central base), 1.6 μM dimer, 8:1)
1.0 fold: fold decrease in 2-AP fluorescence at 370 nm ([1]; Fork-1AP1 (central base), 0.05 μM dimer, 0.25:1) | fold decrease in 2-AP fluorescence at 370 nm ([1]; Fork-1AP1 (central base), 0.2 μM dimer, 1:1) | fold decrease in 2-AP fluorescence at 370 nm ([1]; Fork-3AP2, 0.2 μM dimer, 1:1) | fold decrease in 2-AP fluorescence at 370 nm ([1]; Fork-4AP1 (central base), 0.05 μM dimer, 0.25:1) | fold decrease in 2-AP fluorescence at 370 nm ([1]; Fork-4AP2 (central base), 0.05 μM dimer, 0.25:1) | fold decrease in 2-AP fluorescence at 370 nm ([1]; Fork-4AP2 (central base), 0.2 μM dimer, 1:1) | fold decrease in 2-AP fluorescence at 370 nm ([1]; Fork-4AP3, 0.05 μM dimer, 0.25:1) | fold decrease in 2-AP fluorescence at 370 nm ([1]; Fork-4AP3, 0.2 μM dimer, 1:1) | fold decrease in 2-AP fluorescence at 370 nm ([1]; Fork-4AP4, 0.05 μM dimer, 0.25:1) | fold decrease in 2-AP fluorescence at 370 nm ([1]; Fork-4AP4, 0.2 μM dimer, 1:1) | fold decrease in 2-AP fluorescence at 370 nm ([1]; Fork-4AP4, 0.8 μM dimer, 4:1) | fold decrease in 2-AP fluorescence at 370 nm (flayed duplex molecule; Flayed-4AP2 (central base), 0.05 μM dimer, 0.25:1) | fold decrease in 2-AP fluorescence at 370 nm (flayed duplex molecule; Flayed-4AP3, 0.05 μM dimer, 0.25:1) | fold decrease in 2-AP fluorescence at 370 nm (flayed duplex molecule; Flayed-4AP4, 0.05 μM dimer, 0.25:1) | fold decrease in 2-AP fluorescence at 370 nm (flayed duplex molecule; Flayed-4AP4, 0.2 μM dimer, 1:1) | fold decrease in 2-AP fluorescence at 370 nm (HJ substrate; HJ-3AP2, 0.2 μM dimer, 1:1) | fold decrease in 2-AP fluorescence at 370 nm (HJ substrate; HJ-4AP2 (central base), 0.05 μM dimer, 0.25:1) | fold decrease in 2-AP fluorescence at 370 nm (HJ substrate; HJ-4AP3, 0.05 μM dimer, 0.25:1) | fold decrease in 2-AP fluorescence at 370 nm (HJ substrate; HJ-4AP4, 0.05 μM dimer, 0.25:1) | fold decrease in 2-AP fluorescence at 370 nm (HJ substrate; HJ-4AP4, 0.2 μM dimer, 1:1) | fold decrease in 2-AP fluorescence at 370 nm [2]
1.6 X: quenching of central bases, preliminary set (HJ substrate; the eighth central base, Boldt and Segall, unpublished data, preliminary)
1.9 fold: fold decrease in 2-AP fluorescence at 370 nm (HJ substrate; HJ-4AP1 (central base), 0.8 μM dimer, 4:1)
1.2 fold: fold decrease in 2-AP fluorescence at 370 nm ([1]; Fork-1AP1 (central base), 0.8 μM dimer, 4:1) | fold decrease in 2-AP fluorescence at 370 nm ([1]; Fork-3AP2, 1.6 μM dimer, 8:1) | fold decrease in 2-AP fluorescence at 370 nm ([1]; Fork-4AP3, 0.8 μM dimer, 4:1) | fold decrease in 2-AP fluorescence at 370 nm ([1]; Fork-4AP4, 1.6 μM dimer, 8:1) | fold decrease in 2-AP fluorescence at 370 nm (flayed duplex molecule; Flayed-4AP1 (central base), 0.8 μM dimer, 4:1) | fold decrease in 2-AP fluorescence at 370 nm (flayed duplex molecule; Flayed-4AP3, 0.8 μM dimer, 4:1) | fold decrease in 2-AP fluorescence at 370 nm (flayed duplex molecule; Flayed-4AP4, 1.6 μM dimer, 8:1) | fold decrease in 2-AP fluorescence at 370 nm (HJ substrate; HJ-1AP1 (central base), 0.2 μM dimer, 1:1) | fold decrease in 2-AP fluorescence at 370 nm (HJ substrate; HJ-4AP1 (central base), 0.2 μM dimer, 1:1) | fold decrease in 2-AP fluorescence at 370 nm (HJ substrate; HJ-4AP2 (central base), 0.2 μM dimer, 1:1) | fold decrease in 2-AP fluorescence at 370 nm (HJ substrate; HJ-4AP3, 0.2 μM dimer, 1:1) | fold decrease in 2-AP fluorescence at 370 nm (HJ substrate; HJ-4AP4, 0.8 μM dimer, 4:1) | fold decrease in 2-AP fluorescence at 370 nm (HJ substrate; HJ-4AP4, 1.6 μM dimer, 8:1)
1.3 fold: fold decrease in 2-AP fluorescence at 370 nm (flayed duplex molecule; Flayed-1AP1 (central base), 1.6 μM dimer, 8:1) | fold decrease in 2-AP fluorescence at 370 nm (flayed duplex molecule; Flayed-4AP2 (central base), 0.8 μM dimer, 4:1) | fold decrease in 2-AP fluorescence at 370 nm (flayed duplex molecule; Flayed-4AP3, 1.6 μM dimer, 8:1) | fold decrease in 2-AP fluorescence at 370 nm (HJ substrate; HJ-3AP1 (central base), 0.2 μM dimer, 1:1)
2.0 fold: fold decrease in 2-AP fluorescence at 370 nm (HJ substrate; HJ-3AP1 (central base), 0.8 μM dimer, 4:1)
only weakly quenched: 2-AP quenching (flayed duplex molecule; Flayed-4AP4 and Flayed-1AP1)
1.6 fold: fold decrease in 2-AP fluorescence at 370 nm (HJ substrate; HJ-1AP1 (central base), 0.8 μM dimer, 4:1)
2.2 fold: fold decrease in 2-AP fluorescence at 370 nm (HJ substrate; HJ-3AP1 (central base), 1.6 μM dimer, 8:1) | fold decrease in 2-AP fluorescence at 370 nm (HJ substrate; HJ-4AP2 (central base), 1.6 μM dimer, 8:1)
2 fold and 2.0 fold: fold decrease in 2-AP fluorescence at 370 nm (HJ substrate; HJ-4AP2 (central base), 0.8 μM dimer, 4:1)
1: Fold reduced versus HJ (Holliday junction)
even less sensitive to quenching: 2-AP quenching (flayed duplex molecule; Flayed-4AP1, 4AP2 and 4AP3, compared with leading strand fork)
1.8 fold: fold decrease in 2-AP fluorescence at 370 nm (HJ substrate; HJ-1AP1 (central base), 1.6 μM dimer, 8:1) | fold decrease in 2-AP fluorescence at 370 nm (HJ substrate; HJ-4AP1 (central base), 1.6 μM dimer, 8:1)
